Reference: ChEMBL document CHEMBL3351800, “Combination of 2-methoxy-3-phenylsulfonylaminobenzamide and 2-aminobenzothiazole to discover novel anticancer agents” (Bioorg Med Chem, 2014)
Activity calls are given as the source filed them. The rule behind the calls is not given here.

What was measured:
[1] = Antiproliferative activity against human HCT116 cells […] by MTT assay; format: functional, cell-based; conditions: HCT-116
[2] = Antiproliferative activity against human U87MG cells after 72 hrs by MTT assay; format: functional, cell-based, U-87MG ATCC; conditions: U-87 MG
Outline: (§1)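 Cells kept as monolayers in DMEM with 10% FBS, 5% CO2, 37 °C. Seeded at 3000-5000 cells/well, grown 24 h before dosing. Treated with 100.0, 10.0, 1.0, 0.1 and 0.01 μM of compound for 48 h. MTT (5 mg/ml in medium) added for 4 h, formazan pelleted, dissolved in DMSO, OD read at 490 nm. IC50 derived from inhibition ratios. Three separate experiments, each in triplicate.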

MCF7 = experiment: Antiproliferative activity against human MCF7 cells […] by MTT assay; format: functional, cell-based
A549 = experiment: Antiproliferative activity against human A549 cells after 72 hrs by MTT assay; format: functional, cell-based; conditions: A549, 72 h; outline: as §1
[3] = Antitumor activity against human HCT116 cells xenografted in BALB/C mouse assessed as reduction in tumor volume at 30 mg/kg, po dosed once daily for 14 days; format: functional; conditions: HCT-116, 336 h
Outline: (§2)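 Male BALB/C nude mice (SPF, 18-20 g) received 3×10^6 HCT-116 cells subcutaneously in the flank. At 100 mm³ tumours, animals were randomised (8 controls, 5 per drug group). Compound given orally in NMP/PEG300 (1:9) once daily for 14 days; controls got vehicle. Tumour volume (length × width × width/2) recorded every 3-4 days. Sacrifice on day 26, inhibition ratios from tumour volume and weight. Mean ± standard error.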

HCT-116 = experiment: Inhibition of PI3K/Akt signalling in human HCT116 cells assessed as reduction in AKT Ser473 phosphorylation at 1 uM after 1 hr by Western blot method; format: cell-based
Outline: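 HCT-116 cells seeded at 1×10^6/well in DMEM with 10% FBS and grown 16 h at 37 °C. Exposed to compound or DMSO for 1 h at 37 °C, then lysed in ice-cold buffer and clarified at 12000 rpm, 20 min, 4 °C. Protein measured by BCA and run on SDS-PAGE. Immunoblotted for AKT, p-Ser473 AKT and β-actin, with chemiluminescent detection and densitometry. Three independent experiments, each in duplicate.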

Mus musculus [4] = experiment: Toxicity in human HCT116 cells xenografted BALB/C mouse assessed as weight loss at 30 mg/kg, po dosed once daily for 14 days; format: organism-based, HCT-116; set-up: dose 30 mg/kg, route oral; conditions: in vivo, 336 h
Outline: (§3)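 Male BALB/C nude mice (18-20 g) carried subcutaneous flank HCT-116 xenografts (3×10^6 cells), randomised at 100 mm³. Compound dosed orally in NMP/PEG300 (1:9) once daily for 14 days; controls got vehicle alone. Body weight recorded every 3-4 days until sacrifice on day 26.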

Mus musculus [5] = experiment: Toxicity in human HCT116 cells xenografted BALB/C mouse assessed as weight loss at 10 to 30 mg/kg, po dosed once daily for 14 days; format: organism-based, HCT-116; set-up: dose 10-30 mg/kg, route oral; conditions: in vivo, 336 h; outline: as §3
[6] = Antitumor activity against human HCT116 cells xenografted in BALB/C mouse assessed as reduction in tumor volume at 10 mg/kg, po dosed once daily for 14 days; format: functional; conditions: HCT-116, 336 h; outline: as §2

Compound | IC50 [1] [µM] | IC50 [2] [µM] | IC50 (MCF7) [µM] | IC50 (A549) [µM] | further results
COc1c(NS(=O)(=O)c2ccc(Cl)cc2)cc(-c2ccc3nc(NC(C)=O)nn3c2)cc1C(N)=O | 31.7 |  |  |  | 
CC(=O)Nc1nc2ccc(-c3cnc(Cl)c(NS(=O)(=O)c4ccc(F)cc4)c3)cc2s1 | 0.51 | 2.79 | 0.52 | 0.2 | 
CC(=O)Nc1nc2ccc(-c3cc(NS(=O)(=O)c4ccc(F)cc4)c(Cl)c(C(N)=O)c3)cn2n1 | > 50 |  |  |  | 
COc1c(NS(=O)(=O)c2ccc(C)cc2)cc(-c2ccc3nc(NC(C)=O)nn3c2)cc1C(N)=O | 27.3 |  |  |  | 
COc1c(NS(=O)(=O)c2ccc(F)cc2)cc(-c2ccc3nc(NC(C)=O)nn3c2)cc1C(N)=O | 25.4 |  |  |  | 
COc1c(NS(=O)(=O)c2ccc(F)cc2)cc(-c2ccc3nc(NC(=O)C4CC4)nn3c2)cc1C(N)=O | 43.5 |  |  |  | 
COc1c(NS(=O)(=O)c2ccc(F)cc2)cc(-c2ccn3nc(NC(=O)C4CC4)nc3c2)cc1C(N)=O | > 50 |  |  |  | 
COc1c(NS(=O)(=O)c2ccc(F)cc2)cc(-c2ccc3nc(NC(C)=O)sc3n2)cc1C(N)=O | 4.25 | 21.7 | 12.5 | 4.31 | 
COc1c(NS(=O)(=O)c2ccc(F)cc2)cc(-c2ccc3nc(NC(=O)C4CC4)sc3n2)cc1C(N)=O | 2.5 | 20.5 | 22.1 | 8.05 | 
Cn1c(=O)n(-c2ccc(C(C)(C)C#N)cc2)c2c3cc(-c4cnc5ccccc5c4)ccc3ncc21 [DACTOLISIB] | 0.32 | 2.34 | 0.55 | 0.1 | inhibition in vivo at 30 mg/kg [3]: 24.2%; inhibition (HCT-116): Active; Activity (Mus musculus [4]): Toxic
CCOC(=O)CNc1nc2ccc(-c3cc(NS(=O)(=O)c4ccc(F)cc4)c(OC)c(C(N)=O)c3)cc2s1 | > 50 |  |  |  | 
COc1c(NS(=O)(=O)C2CC2)cc(-c2ccc3nc(NC(=O)C4CC4)sc3c2)cc1C(N)=O | 14.5 | 8.22 |  | 46.3 | 
COc1c(NS(=O)(=O)c2ccc(F)cc2)cc(-c2ccc3nc(NC(C)=O)sc3c2)cc1C(N)=O | 1.95 | 4.75 | 0.5 | 1.7 | inhibition in vivo at 30 mg/kg [3]: 46.9%; inhibition (HCT-116): Active; Activity (Mus musculus [5]): Non-toxic; inhibition in vivo at 10 mg/kg [6]: 40.1%
NC(=O)c1cc(-c2ccc3nc(NC(=O)C4CC4)sc3c2)cc(NS(=O)(=O)c2ccc(F)cc2)c1Cl | 11.4 | 17.9 | > 50 | > 50 | 
COc1c(NS(=O)(=O)c2ccc(F)cc2)cc(-c2ccc3nc(NC(=O)C4CC4)sc3c2)cc1C(N)=O | 2.01 | 2.87 | 1.58 | 6.34 | 
COc1c(NS(=O)(=O)c2ccc(F)cc2)cc(-c2ccc3nc(NC4CC4)sc3c2)cc1C(N)=O | > 50 |  |  |  | 
COc1c(NS(=O)(=O)c2ccc(F)cc2)cc(-c2ccn3nc(N)nc3c2)cc1C(N)=O | > 50 |  |  |  | 
NC(=O)c1cc(NS(=O)(=O)c2ccc(F)cc2)cc(-c2ccc3nc(NC(=O)C4CC4)sc3c2)c1 | > 50 |  |  |  | 
COc1c(NS(=O)(=O)c2ccc(F)cc2)cc(-c2ccn3nc(NC(C)=O)nc3c2)cc1C(N)=O | 32.6 |  |  |  | 
COc1c(NS(=O)(=O)C2CC2)cc(-c2ccc3nc(NC(C)=O)nn3c2)cc1C(N)=O | 36.3 |  |  |  | 
COc1c(NS(=O)(=O)c2ccc(F)cc2)cc(-c2ccc3nc(NC4CC4)sc3n2)cc1C(N)=O | 35.7 | 41.7 | 33.1 | 30.2 | 
